High-throughput results: PubChem BioAssay, Johns Hopkins Ion Channel Center
MrgX1 allo act: allosterically activates human MrgX1 receptor signaling | hit rate 0.63% among 310,000 | Q96LB2 | MrgX1-HEK293, Fluo-4 calcium flux, FDSS; stronger effect = higher value | B-score at 10 µM;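 active means plate-corrected calcium response at least 3 library SD above typical, normal starting fluorescence, not activating the receptor alone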;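 further: compound read alongside a low EC10 to EC30 dose of BAM8-22 agonist; peak minus trough fluorescence over baseline measured at the second addition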
Target sequence (Q96LB2 whole entry, looked up): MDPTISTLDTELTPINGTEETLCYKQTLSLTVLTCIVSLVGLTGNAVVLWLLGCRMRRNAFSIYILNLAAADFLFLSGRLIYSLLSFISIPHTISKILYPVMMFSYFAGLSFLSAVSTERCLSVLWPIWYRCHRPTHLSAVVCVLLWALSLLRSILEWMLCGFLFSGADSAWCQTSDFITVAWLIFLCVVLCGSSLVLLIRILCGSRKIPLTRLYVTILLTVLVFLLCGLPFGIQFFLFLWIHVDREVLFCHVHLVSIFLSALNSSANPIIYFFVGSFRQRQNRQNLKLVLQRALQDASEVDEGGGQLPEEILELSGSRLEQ
MrgX1 antag: antagonists of human MrgX1 receptor | MRGX1-HEK293 calcium flux, Fluo-4, BAM8-22 antagonism; stronger effect = lower value | B-score at 10 µM | hit rate 1.3% among 310,000;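 active means calcium-response B-score plate-corrected more than 3 library SD below zero, starting fluorescence within 5 deviations, no agonist response on first addition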;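 further: peak minus trough fluorescence over baseline after final BAM8-22 challenge near maximal dose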
MrgX1 agonist: human MrgX1 receptor agonism, primary screen; Q96LB2; MrgX1-HEK293 cells, Fluo-4 calcium fluorescence, agonist mode; stronger effect = higher value; B-score at 10 µM; hit rate 0.44% among 310,000;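 active means calcium response B-score plate-corrected fluorescence ratio at least 3 library SD, with starting fluorescence B-score inside 5 SD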
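Material: MrgX1-expressing HEK293 cells; input: 15,000 cells per well; doses: test compound given as first of three sequential additions; schedule: overnight plating before 1 h dye loading; technique: Fluo-4 NW calcium-flux fluorescence, kinetic read; evaluation: baseline-normalised fluorescence change ratio, B-scored; control set: plate-wise positive and negative controls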
RGS4 inh: human RGS4 inhibition. HEK293 M3R/RGS4 inducible, Fluo-4 calcium flux; stronger effect = higher value; triggered by carbachol at its EC20. B-score at 10 µM. hit rate 0.45% among 310,000. AID 463165;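 active means B-score, a plate-corrected calcium signal, over three deviations above library mean, with baseline fluorescence within five deviations of library mean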;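 further: RGS4 expression induced by doxycycline in cells with stable M3 receptor; B-score is computed from the integrated fluorescence ratio over baseline after carbachol; higher B-score means a larger calcium signal and so more RGS4 inhibition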
Target sequence (P49798 whole entry, looked up): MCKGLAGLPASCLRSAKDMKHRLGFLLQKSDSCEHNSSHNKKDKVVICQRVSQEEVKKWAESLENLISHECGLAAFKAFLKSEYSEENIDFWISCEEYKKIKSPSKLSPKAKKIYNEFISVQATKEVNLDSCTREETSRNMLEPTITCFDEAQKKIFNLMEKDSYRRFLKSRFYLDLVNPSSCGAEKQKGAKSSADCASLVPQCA
RGS4 pot: potentiators or activators of RGS4 | hit rate 0.92% among 310,000 | HEK293 M3R/inducible RGS4, carbachol calcium flux Fluo4; stronger effect = lower value | B-score at 10 µM;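 active means B-score of the integrated calcium signal more than 4 SD below the library mean, with starting fluorescence not abnormally high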;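 further: negative B-score means reduced calcium response which marks RGS4 activation or potentiation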
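Material: M3R-expressing HEK293 line, RGS4 induced by doxycycline | Schedule: Overnight RGS4 induction, 30 min dye load 37 °C, 20 min compound RT | Measured by: Fluo4 fluorescence kinetic imaging of calcium | Read-out: Integrated calcium ratio converted to B score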
RGS4 activ val: RGS4 activation, validation assay; shares compounds with RGS4 pot; HEK293 M3R/RGS4 inducible, carbachol calcium flux Fluo4; inhibition, % at 10 µM; hit rate 89% among 1,100;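 active means inhibition above 3 SD of the buffer control wells, cut at about 41% in these data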;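 further: signal is the integrated peak-minus-minimum Fluo4 fluorescence over baseline ratio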
RGS4 act ctr: RGS4 activator counter-screen hit in non-induced cells. shares compounds with RGS4 pot. HEK293 M3R non-induced RGS4, Fluo4 calcium flux; after carbachol challenge at its EC90. inhibition, % at 10 µM. hit rate 82% among 1,100;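 active means inhibition exceeding 3 SD of buffer-only control wells, cut at about 26% in these data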;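 further: percent drop in integrated peak-minus-baseline over baseline Fluo4 ratio after carbachol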
Large screens that a line does not name were inactive (follow-up assays come after a bar, where shown). Hits are enriched below; roughly 3.5% of the tested compounds scored in any of these assays.

COCCC(=O)Nc1c(-c2ccccc2)c2cc(Br)ccc2[nH]c1=O	none
CC(=O)N(C)c1ccc(NC(=O)Nc2ccc(Cl)cc2)cc1	RGS4 pot -8.3 | RGS4 activ val 93 | RGS4 act ctr 68
O=C(O)c1ccc(N/N=C/c2ccc(OC(=O)c3ccccc3Cl)cc2)cc1	RGS4 pot -14 | RGS4 activ val inactive | RGS4 act ctr inactive
O=C(NCc1ccccc1)c1ccc(C2SCC(=O)N2Cc2ccccc2)cc1 (configuration not stated)	RGS4 pot -7.9 | RGS4 activ val 88.0 | RGS4 act ctr 55.3
CC(/C=N/n1c(-c2n[nH]c3c2CCC3)n[nH]c1=S)=C\c1ccco1	RGS4 pot -9.02 | RGS4 activ val 93.0 | RGS4 act ctr 89.8
O=C(Nc1ccc(S(=O)(=O)N2CCCC2)cc1)c1ccc(CN2CCOCC2)cc1	none
S=c1[nH]nc(-c2ccc(Cl)cc2Cl)n1Cc1ccccc1	RGS4 pot -7.8 | RGS4 activ val 91 | RGS4 act ctr 58
O=C(CN1CCCCC1)Nc1ccccc1Oc1ccccc1	RGS4 pot -8.17 | RGS4 activ val 61.0 | RGS4 act ctr 83.8
Cc1cc(O)c(C(C[N+](=O)[O-])c2ccc(Cl)cc2)c(=O)o1 (configuration not stated)	none
O=C(Nc1ccccc1C(=O)N1CCCC1)c1ccc(Cl)c([N+](=O)[O-])c1	none
COc1cccc(C2C3CN(C)CC=C3C(C#N)=C(N)C2(C#N)C#N)c1OC (configuration not stated)	RGS4 pot -8 | RGS4 activ val 54 | RGS4 act ctr 46
COc1cccc(NC(=O)Cn2c3ccc(F)cc3c3nc4n(c(=O)c32)CCCS4)c1	none
Cn1nc(C(F)(F)F)c2cc(NC(=O)OCc3ccc(F)cc3)sc21	RGS4 pot -7.9 | RGS4 activ val 74 | RGS4 act ctr 84
Cn1ccnc1C1CCCCN1Cc1nc(-c2ccc3c(c2)OCO3)no1 (configuration not stated)	RGS4 pot -7.8 | RGS4 activ val 86 | RGS4 act ctr 62
C=CCn1c(C)cc(-c2csc(NC(=O)CCc3nc4ccccc4c(=O)[nH]3)n2)c1C	RGS4 pot -8.4 | RGS4 activ val 68 | RGS4 act ctr inactive
COc1ccccc1C(=O)NCC(c1cccs1)N1CCc2ccccc21 (configuration not stated)	RGS4 pot -7.8 | RGS4 activ val 62 | RGS4 act ctr 36
O=C(c1ccccc1)c1n[nH]c(-c2ccccc2)cc1=O	none
COC(=O)c1cccc(Nc2nc(-c3cccnc3)nc3ccccc23)c1	RGS4 pot -8.43 | RGS4 activ val 42.0 | RGS4 act ctr inactive
Cc1ccccc1-c1n[nH]c(=S)n1/N=C/C=C/c1ccco1	RGS4 pot -8 | RGS4 activ val 89.0 | RGS4 act ctr 43.8
O=C(O)Cn1cc(/C=C/[N+](=O)[O-])c2ccccc21	none
Fc1ccc(N2CCN(C3=Nc4cccc5cccc3c45)CC2)cc1	RGS4 pot -13 | RGS4 activ val 94 | RGS4 act ctr 74
COc1ccc2c(c1)c1ncn(CCN3CCCC3)c(=O)c1n2C	none
CN(CC(=O)NC1CCN(Cc2ccccc2)CC1)S(=O)(=O)c1ccc2c(c1)c(=O)n(C)c(=O)n2C	RGS4 pot -9.4 | RGS4 activ val 76 | RGS4 act ctr 47
CC(=O)c1cccc(S(=O)(=O)NC2CCCCCC2)c1	none
COc1ccc(C)cc1S(=O)(=O)N1CCN(C(=O)c2ncoc2-c2ccc(C)cc2)CC1	RGS4 pot -8.2 | RGS4 activ val 82 | RGS4 act ctr 32
CCCCOc1ccc(C(=O)OC2CC(C)N(C)CC2C)cc1 (configuration not stated)	RGS4 pot -9.5 | RGS4 activ val 91 | RGS4 act ctr 86
O=C(/C=C/c1ccccc1)N1CCC(N2CCC(C(=O)N3CCOCC3)CC2)CC1	none
CCN1CCCC1CNCc1ccccc1OCc1ccc(F)cc1 (configuration not stated)	RGS4 pot -7.6 | RGS4 activ val 46 | RGS4 act ctr inactive
O=C(NCCCN1CCCC1)c1ccc2c(c1)N(Cc1ccc(F)cc1)C(=O)c1ccccc1S2=O (configuration not stated)	none
CC1CCCN(CCCOc2ccc(Br)cc2Cl)C1 (configuration not stated)	none
CC1CCc2c(sc(NC(=O)CSc3ncn[nH]3)c2C#N)C1 (configuration not stated)	none
COc1ccc2c(C)c(CCC(=O)NCCCN3CCCC3=O)c(=O)oc2c1C	RGS4 pot -8.9 | RGS4 activ val inactive | RGS4 act ctr inactive
Cc1ccc(S(=O)(=O)Nc2ccccc2F)cc1C(=O)NCCCN1CCCC1=O	none
Cc1nc(-c2nnc(SCC(=O)Nc3cc(Cl)cc(Cl)c3)n2C)cs1	none
Cc1ccc(OCc2cc(C(=O)N3CCc4sccc4C3)no2)cc1C	RGS4 pot -7.7 | RGS4 activ val 81 | RGS4 act ctr 44
COc1c(Cl)cnn(-c2ccccc2)c1=O	none
Cc1nnsc1Sc1ccccc1C(=O)O	none
O=C1CCNCCN1[C@H](CO)c1ccccc1	none
O=C(c1cc2cc(Br)ccc2o1)N1CCN(c2ccccc2)CC1	none
COc1cc(C(=O)Nc2ccc3c(c2)N(C(=O)CCN(C)C)c2ccccc2CC3)cc(OC)c1OC	RGS4 pot -12 | RGS4 activ val 92 | RGS4 act ctr 79
COc1cc2nc(CN3CCOCC3)n(CC(=O)NCC(F)(F)F)c(=O)c2cc1OC	none
O=[N+]([O-])c1ccc(Oc2ccc(S(=O)(=O)Nc3ccccc3)cc2)cc1	none
C=CCn1c(SCc2c(Cl)cccc2Cl)nnc1-c1cccnc1	none
O=C(CN1CCN(S(=O)(=O)c2ccc(Br)cc2)CC1)N/N=C/c1ccccc1C(=O)O	none
CCOC(=O)N1CCN(c2ccnc3cc(Cl)ccc23)CC1	RGS4 pot -13 | RGS4 activ val 92 | RGS4 act ctr 95
CN1CCN(c2ncccc2S(=O)(=O)N2CCCCC2)CC1	RGS4 pot -12 | RGS4 activ val 90 | RGS4 act ctr 73
CC(C)CCN(C(=O)C1CSC2(C)CCC(=O)N12)c1c(N)n(Cc2ccccc2)c(=O)[nH]c1=O (configuration not stated)	none
COC(=O)C(C)NC(=O)CNS(=O)(=O)c1ccc(F)cc1 (configuration not stated)	none
O=C(c1cc(-c2ccccn2)nc2ccc(Br)cc12)N1CCc2ccccc2C1	none (no result: MrgX1 allo act, MrgX1 antag, MrgX1 agonist)
O=S(=O)(Nc1ccc(Cl)cc1)c1ccc(N2CCOCC2)c(NC(=S)NC2CC2)c1	RGS4 pot -12 | RGS4 activ val inactive | RGS4 act ctr inactive
O=C1C2CSCN2C(=O)CN1CCCN1CCN(C(c2ccccc2)c2ccccc2)CC1 (configuration not stated)	RGS4 pot -8.04 | RGS4 activ val 84.5 | RGS4 act ctr 33.8
